# Assay results of several laboratories.
# Target: Serine/threonine-protein kinase ULK2 (ULK2, Homo sapiens, UniProt Q8IYT8)
# Sequence (Q8IYT8 1-1036, as in one of the studies): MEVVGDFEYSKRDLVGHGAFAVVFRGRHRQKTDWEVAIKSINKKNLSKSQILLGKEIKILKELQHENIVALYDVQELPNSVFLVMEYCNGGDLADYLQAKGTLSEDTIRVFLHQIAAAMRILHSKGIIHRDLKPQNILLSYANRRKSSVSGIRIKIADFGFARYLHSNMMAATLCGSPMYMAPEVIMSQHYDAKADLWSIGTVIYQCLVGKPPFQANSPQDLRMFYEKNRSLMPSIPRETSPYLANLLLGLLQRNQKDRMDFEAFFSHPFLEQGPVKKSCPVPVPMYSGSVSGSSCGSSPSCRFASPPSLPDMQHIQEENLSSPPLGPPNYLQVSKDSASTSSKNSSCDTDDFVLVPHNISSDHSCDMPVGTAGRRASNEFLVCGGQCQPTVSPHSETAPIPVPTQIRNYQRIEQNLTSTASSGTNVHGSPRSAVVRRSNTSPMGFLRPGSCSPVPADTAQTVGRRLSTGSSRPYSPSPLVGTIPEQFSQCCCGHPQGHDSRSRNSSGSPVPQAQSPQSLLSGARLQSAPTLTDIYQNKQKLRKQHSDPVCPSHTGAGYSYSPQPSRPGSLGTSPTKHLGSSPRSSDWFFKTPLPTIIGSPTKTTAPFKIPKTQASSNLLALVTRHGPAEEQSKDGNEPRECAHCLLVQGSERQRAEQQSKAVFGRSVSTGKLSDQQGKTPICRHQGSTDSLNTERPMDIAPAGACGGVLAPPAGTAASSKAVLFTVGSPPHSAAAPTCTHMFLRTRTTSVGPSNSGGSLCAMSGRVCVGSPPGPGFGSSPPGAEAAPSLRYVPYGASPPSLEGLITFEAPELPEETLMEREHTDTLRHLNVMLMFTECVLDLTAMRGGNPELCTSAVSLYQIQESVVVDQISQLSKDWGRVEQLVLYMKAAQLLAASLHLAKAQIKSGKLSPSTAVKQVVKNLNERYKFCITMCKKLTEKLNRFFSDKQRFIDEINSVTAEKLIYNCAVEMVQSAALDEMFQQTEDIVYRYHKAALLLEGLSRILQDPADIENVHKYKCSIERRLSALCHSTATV
Structure (SMILES),assay,system,conditions,measurement,result
CC(C)(O)[C@H]1CC[C@H](Nc2ccc3ncc(-c4cccc(C(F)(F)F)c4)n3n2)CC1,"enzyme activity, inhibitor",,1 µM,remaining activity,97.9%
CC(=O)N1CCC(c2ccc(C(=O)NC3=NCCN3)cc2C(F)(F)F)CC1,"cell-free assay, competition with immobilised ligand",,1 µM,remaining binding,82%
CNC(=O)c1cc(Oc2ccc(NC(=O)Nc3ccc(Cl)c(C(F)(F)F)c3)cc2)ccn1,cell-free assay,,0.5 µM,remaining signal,106%
CN1CCN(c2cnc3c(C4CCN(C(=O)c5ccc(OC(F)(F)F)cc5N)CC4)ncnc3c2)CC1,"cell-free assay, competition with immobilised ligand",,1 µM,remaining binding,100%
COc1cc(Cl)c(C(=O)N[C@@H](CN[C@H]2CC[C@@H](N)CC2)Cc2ccc(C#N)cc2)cc1-c1ccc(CN[C@H](C)c2ccc(C)cc2)o1,"enzyme activity, inhibitor",,1 µM,remaining activity,94%
CCN(CC)c1ccc(C2=NNC(=O)CC2C)cc1[N+](=O)[O-] (stereo not shown),"enzyme activity, inhibitor",,10 µM,remaining activity,97%
CCCCN(CCCC)C(=O)CN1C[C@@H](c2cc(OC)c3c(c2)OCO3)[C@H](C(=O)O)[C@H]1CC(C)(C)CCC,"cell-free assay, competition with immobilised ligand",,1 µM,remaining binding,89.2%
Cc1ccc(C(=O)Nc2ccc(CN3CCN(C)CC3)c(C(F)(F)F)c2)cc1C#Cc1cnc2cccnn12,"enzyme activity, inhibitor",,23.5 nM,remaining activity,94%
Cc1cc(NC(=O)c2cccc3cc(-c4cccc5[nH]nc(N)c45)ccc23)ccc1F,"enzyme activity, inhibitor",,0.1 µM,activity vs control,105%
Cc1sc(C(=O)NC2COC2)cc1-n1cc(NC(=O)Nc2c(F)cccc2Cl)cn1,"enzyme activity, inhibitor",,10 µM,remaining activity,74.9%
CCCOc1ccc(OC)c(F)c1C(=O)c1ccc(C(=O)N[C@@H]2CNC[C@H]2NC(=O)c2ccc3[nH]ncc3c2)cc1,"enzyme activity, inhibitor",,10 µM,remaining activity,101%
O=C(CSc1nc2nccnc2c(=O)n1CCc1ccccc1)Nc1nccs1,"enzyme activity, inhibitor",,10 µM,inhibition,2%
CCN1CCN(Cc2ccc(NC(=O)c3ccc(C)c(Oc4ccnc5[nH]ccc45)c3)cc2C(F)(F)F)CC1,"target engagement in cells, inhibitor, chemoproteomics",Huh-7,1 µM,inhibition,-16.6%
CCCOc1ccc([C@@H]2[C@@H](C(=O)O)[C@H](c3ccc4c(c3)OCO4)CN2CC(=O)Nc2c(CC)cccc2CC)cc1,"cell-free assay, competition with immobilised ligand",,1 µM,remaining binding,76%
C[S+]([O-])c1ccc(-c2nc(-c3ccncc3)c(-c3ccc(F)cc3)[nH]2)cc1 (stereo not shown),cell-free assay,,0.5 µM,remaining signal,83.5%
O=C(Nc1cnn(-c2csc(C(=O)NC3COC3)c2)c1)Nc1ccccc1Cl,"enzyme activity, inhibitor",,5 µM,remaining activity,196%
Cc1cnc(NC2CCOCC2)nc1-n1cnc(C(=O)NC(CN)c2cc(F)cc(Cl)c2)c1 (stereo not shown),"enzyme activity, inhibitor, radiometric",,1 µM,remaining activity,110%
FC(F)(F)Oc1cccc(-c2cnc3ccc(-c4ccncc4)nn23)c1,"enzyme activity, inhibitor, radiometric",,1 µM,activity vs control,110%
CN(C(=O)c1ccccc1)c1cc(N(C)c2ccc3c(c2)CCc2ccc(C(=O)NCCN4CCOCC4)cc2C3=O)ccc1F,"cell-free assay, competition with immobilised ligand",,1 µM,remaining binding,100%
O=C1Nc2ccc(Cl)cc2C1=Cc1cc(Cl)c(O)c(Cl)c1,cell-free assay,,0.5 µM,remaining signal,101%
N#Cc1ccc(Nc2ccc3[nH]c(=O)[nH]c3c2)c(Cl)c1,"cell-free assay, competition with immobilised ligand",,1 µM,remaining binding,99%
COc1cc2c(Nc3ccc(Br)cc3F)ncnc2cc1OCC1CCN(C)CC1,cell-free assay,,0.5 µM,remaining signal,108%
